The values below come from ChEMBL document CHEMBL4017491, “Phthalazino[1,2-b]quinazolinones as p53 Activators: Cell Cycle Arrest, Apoptotic Response and Bak-Bcl-xl Complex Reorganization in Bladder Cancer Cells” (J Med Chem, 2017).

The test system of one assay is Escherichia coli. The assay can be described thus: Induction of DNA damage in Escherichia coli pBR322 DNA assessed as effect on mobility rate at 5 uM after 1 hr by DNA relaxation assay. In short, it runs like this: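 pBR322 plasmid DNA incubated 1 h with compound over 1−10 μM in 5 mM Tris-HCl, 50 mM NaCl, pH 7.2. Samples run on 1.5% agarose gel, stained with 0.5 μg·mL−1 ethidium bromide; conformation and migration rate compared with 1% DMSO plus plasmid (negative control) and ethidium bromide plus plasmid (positive control).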

Another assay deals with T-24. Description: Effect on p53 protein expression in human T24 cells at 10 uM after 24 hrs by Western blot analysis. Format: functional, cell-based. In short, it runs like this:
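T24 cells (3 × 10^5 per well) grown to 85–95% confluence, then exposed 24 h to 0–10 μM. Whole-cell extracts run on SDS-PAGE and blotted to nitrocellulose. Probed with the indicated antibodies and AP-linked anti-rabbit IgG, with ECL detection. Blots stripped and reprobed for β-actin as loading control.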

Molecules are shown by their SMILES. The source made the active and inactive calls. The calls are words filed in the database; no cut-off is given here.

With `CC[n+]1c(-c2ccccc2)c2cc(N)ccc2c2ccc(N)cc21`, the outcome in the assay with Escherichia coli was Active.

On to `COc1ccc(C2=N[C@H](c3ccc(Cl)cc3)[C@H](c3ccc(Cl)cc3)N2C(=O)N2CCNC(=O)C2)c(OC(C)C)c1`, for which the outcome in the assay with T-24 was inactive.
